Data from ChEMBL document CHEMBL3124927, “New C(4)- and C(1)-derivatives of furo[3,4-c]pyridine-3-ones and related compounds: evidence for site-specific inhibition of the constitutive proteasome and its immunoisoform” (Bioorg Med Chem Lett, 2014).
The source made the active and inactive calls. The rule behind the calls is not given here.

Key:
[1] = Inhibition of 20s constitutive proteasome beta 2 subunit trypsin-like activity in rabbit erythrocytes using Boc-LRR-AMC as substrate incubated for 15 mins prior to substrate addition measured after 45 mins by fluorescence assay; format: cell-based, Oryctolagus cuniculus
Method in brief: (§1)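 Purified rabbit erythrocyte constitutive 20S fraction, 0.27 nM enzyme, pre-incubated 15 min with or without inhibitor, then Boc-LRR-AMC added. Buffer at pH 7.5. Fluorescence read-out. IC50 is from a plot of percent inhibition against inhibitor concentration, Hill-equation fit.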

[2] = biological target: T1, Calpain-1 catalytic subunit (Homo sapiens) (UniProt P07384); assay: Inhibition of human calpain-1 using Suc-LLVY-AMC as substrate by fluorescence assay
T1 sequence (whole entry): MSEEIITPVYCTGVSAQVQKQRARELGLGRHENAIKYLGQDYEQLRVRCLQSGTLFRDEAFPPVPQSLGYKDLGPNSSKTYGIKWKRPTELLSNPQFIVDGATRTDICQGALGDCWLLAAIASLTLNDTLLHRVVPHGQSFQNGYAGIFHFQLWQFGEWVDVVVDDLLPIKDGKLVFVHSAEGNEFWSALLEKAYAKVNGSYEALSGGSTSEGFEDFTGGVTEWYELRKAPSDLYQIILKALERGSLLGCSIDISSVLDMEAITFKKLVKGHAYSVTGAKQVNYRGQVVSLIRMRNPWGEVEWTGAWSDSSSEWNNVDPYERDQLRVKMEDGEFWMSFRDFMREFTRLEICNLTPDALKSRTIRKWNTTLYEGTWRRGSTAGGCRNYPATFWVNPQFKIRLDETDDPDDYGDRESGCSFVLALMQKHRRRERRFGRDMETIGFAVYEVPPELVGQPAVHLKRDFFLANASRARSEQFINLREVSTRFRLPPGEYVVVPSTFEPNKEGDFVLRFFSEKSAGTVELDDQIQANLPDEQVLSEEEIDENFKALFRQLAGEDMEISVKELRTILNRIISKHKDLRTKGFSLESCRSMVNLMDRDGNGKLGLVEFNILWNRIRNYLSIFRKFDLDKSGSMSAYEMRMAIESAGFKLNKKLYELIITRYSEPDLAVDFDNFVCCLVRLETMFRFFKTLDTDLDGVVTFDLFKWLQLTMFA
Method in brief: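 Human calpain I fraction, Suc-LLVY-AMC substrate, at 25 °C in 50 mM Tris, 10 mM DTT with CaCl2, pH 7.2. Fluorescence read-out. IC50 is from percent inhibition versus inhibitor concentration.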

[3] = biological target: Cathepsin B (Homo sapiens) (UniProt P07858); assay: Inhibition of human cathepsin B using Z-RR-AMC as substrate by fluorescence assay
Method in brief: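 Human cathepsin B fraction, Z-RR-AMC substrate, at 37 °C in 352 mM KH2PO4, 48 mM Na2HPO4, 1 mM EDTA, 1 mM DTT, pH 6. Fluorescence read-out. IC50 is from percent inhibition versus inhibitor concentration.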

Oryctolagus cuniculus [4] = organism: Oryctolagus cuniculus; assay: Inhibition of 20s constitutive proteasome beta 1 subunit caspase-like activity in rabbit erythrocytes using Z-LLE-betaNA as substrate at 100 uM incubated for 15 mins prior to substrate addition measured after 45 mins by fluorescence assay relative to control; format: cell-based
Method in brief: (§2)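 Purified rabbit erythrocyte constitutive 20S fraction, 0.27 nM enzyme, pre-incubated 15 min with or without inhibitor before substrate addition. Buffer pH 7.5: 20 mM Tris, 1 mM DTT, 10% glycerol, 0.02% (w/v) SDS. Fluorescence read-out. IC50 is from a percent inhibition versus concentration plot, fitted with a Hill-type equation.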

[5] = Inhibition of 20s constitutive proteasome beta 5 subunit chymotrypsin-like activity in rabbit erythrocytes using Suc-LLVY-AMC as substrate incubated for 15 mins prior to substrate addition measured after 45 mins by fluorescence assay; format: cell-based, Oryctolagus cuniculus; method in brief: as §2
Oryctolagus cuniculus [6] = organism: Oryctolagus cuniculus; assay: Inhibition of 20s constitutive proteasome beta 5 subunit chymotrypsin-like activity in rabbit erythrocytes using Suc-LLVY-AMC as substrate at 100 uM incubated for 15 mins prior to substrate addition measured after 45 mins by fluorescence assay relative to control; format: cell-based; method in brief: as §2
[7] = Inhibition of 20s constitutive proteasome beta 1 subunit caspase-like activity in rabbit erythrocytes using Z-LLE-betaNA as substrate incubated for 15 mins prior to substrate addition measured after 45 mins by fluorescence assay; format: cell-based, Oryctolagus cuniculus; method in brief: as §2
Oryctolagus cuniculus [8] = organism: Oryctolagus cuniculus; assay: Inhibition of 20s constitutive proteasome beta 2 subunit trypsin-like activity in rabbit erythrocytes using Boc-LRR-AMC as substrate at 100 uM incubated for 15 mins prior to substrate addition measured after 45 mins by fluorescence assay relative to control; format: cell-based; method in brief: as §1
Oryctolagus cuniculus [9] = organism: Oryctolagus cuniculus; assay: Inhibition of 20s constitutive proteasome beta 2 subunit trypsin-like activity in rabbit erythrocytes using Boc-LRR-AMC as substrate at 50 uM incubated for 15 mins prior to substrate addition measured after 45 mins by fluorescence assay relative to control; format: cell-based; method in brief: as §1

Compound | IC50 [1] | inhibition [2] | inhibition [3] | IC50 [5] | IC50 [7] | also measured
CC1(C)OC(=O)c2c1ccnc2N1CCCCC1 | Not Active | inactive | inactive | Not Active | – | inhibition (Oryctolagus cuniculus [4]): 41.6%
Cc1ccc(OCC(O)CNc2nccc3c2C(=O)OC3(C)C)cc1 (configuration not stated) | – | inactive | inactive | – | Not Active | inhibition (Oryctolagus cuniculus [6]): 36.5%; IC50 ([1]; read-out: IC50): 60.8 µM
C[C@@]12OC(=O)[C@]1([C@@H](O)[C@@H]1C=CCCC1)NC(=O)[C@@H]2CCCl [MARIZOMIB] | – | – | – | – | – | IC50 ([1]; read-out: IC50): 0.021 µM; IC50 ([5]; read-out: IC50): 0.0026 µM; IC50 ([7]; read-out: IC50): 0.46 µM
C=C1c2c(ncn(CCCN3CCOCC3)c2=O)OC1(C)C | – | – | – | Not Active | Not Active | inhibition (Oryctolagus cuniculus [8]): 48%
Cc1cc(=O)oc2cc[nH]c(=O)c12 | – | inactive | inactive | – | Not Active | IC50 ([1]; read-out: IC50): 8.7 µM; IC50 ([5]; read-out: IC50): 29.4 µM
CC1(C)OC(=O)c2c1ccnc2NCC(O)COc1ccc(Cl)cc1 (configuration not stated) | – | inactive | inactive | – | Not Active | inhibition (Oryctolagus cuniculus [6]): 63%; IC50 ([1]; read-out: IC50): 48.1 µM
Cc1sc2ncn(CCc3ccc(Cl)cc3)c(=O)c2c1C | – | – | – | Not Active | Not Active | IC50 ([1]; read-out: IC50): 56 µM
C=C1c2c(ncn(CCO)c2=O)OC1(C)C | Not Active | – | – | Not Active | Not Active | –
C=C1c2c(ncn(CC(O)CN3CCOCC3)c2=O)OC1(C)C (configuration not stated) | Not Active | – | – | – | Not Active | inhibition (Oryctolagus cuniculus [6]): 33%
CC1(C)OC(=O)c2c1ccnc2NCC(O)COc1ccc(F)cc1 (configuration not stated) | Not Active | inactive | inactive | – | Not Active | inhibition (Oryctolagus cuniculus [6]): 29%
Cc1nccc2c1C(=O)OC2(C)C | – | inactive | inactive | Not Active | Not Active | IC50 ([1]; read-out: IC50): 88 µM
Cc1nccc2c1C(=O)OC21CCCCC1 | Not Active | inactive | inactive | Not Active | – | IC50 ([7]; read-out: IC50): 16.1 µM
C=C1c2c(ncn(CCCn3ccnc3)c2=O)OC1(C)C | – | – | – | Not Active | – | IC50 ([7]; read-out: IC50): 47 µM; inhibition (Oryctolagus cuniculus [8]): 56%
Cc1sc2ncn(CCCN3CCOCC3)c(=O)c2c1C | – | – | – | Not Active | Not Active | inhibition (Oryctolagus cuniculus [8]): 53%
O=c1c2c(-c3ccc(Cl)cc3)csc2ncn1CCc1ccccc1 | – | – | – | Not Active | Not Active | inhibition (Oryctolagus cuniculus [8]): 48%
O=c1c2c(-c3ccc(Cl)cc3)csc2ncn1CCc1ccc(F)cc1 | – | – | – | Not Active | Not Active | inhibition (Oryctolagus cuniculus [9]): 56%
CC1(C)OC(=O)c2c1ccnc2N | – | inactive | inactive | Not Active | – | IC50 ([7]; read-out: IC50): 7.9 µM; inhibition (Oryctolagus cuniculus [8]): 35%
Cc1ccc(CCn2cnc3sc(C)c(C)c3c2=O)cc1 | Not Active | – | – | Not Active | Not Active | –
CC1(C)OC(=O)c2c1ccnc2NNC(N)=S | – | inactive | inactive | – | – | inhibition (Oryctolagus cuniculus [6]): 26%; inhibition (Oryctolagus cuniculus [4]): 41%; inhibition (Oryctolagus cuniculus [8]): 29%
CC1(C)OC(=O)c2c1ccnc2Nc1ccc(Cl)cc1 | Not Active | inactive | inactive | – | – | inhibition (Oryctolagus cuniculus [6]): 24.5%; inhibition (Oryctolagus cuniculus [4]): 41.5%
CC12CCCC=C1c1c(nc[nH]c1=O)O2 (configuration not stated) | Not Active | – | – | Not Active | Not Active | –

Compound | IC50 [1] | inhibition [2] | inhibition [3] | IC50 [5] | IC50 [7] | also measured
C=C1c2c(nc[nH]c2=O)OC1(C)c1ccccc1 (configuration not stated) | Not Active | – | – | Not Active | Not Active | –
C=C1c2c(ncn(-c3ccc(Br)cc3)c2=O)OC1(C)C | – | – | – | Not Active | Not Active | inhibition (Oryctolagus cuniculus [8]): 29%
CC1(C)OC(=O)C(C(N)=O)=C1/C=C/c1ccccc1 | Not Active | inactive | inactive | Not Active | Not Active | –
O=C1OC2(CCCCC2)c2ccnc(S)c21 | Not Active | inactive | inactive | – | – | inhibition (Oryctolagus cuniculus [6]): 52%; inhibition (Oryctolagus cuniculus [4]): 20%
O=c1[nH]ccc2c1c(=O)oc1ccccc12 | Not Active | inactive | inactive | Not Active | Not Active | –
CC1(C)OC(=O)c2c1ccnc2S | Not Active | inactive | inactive | – | – | inhibition (Oryctolagus cuniculus [4]): 48%; IC50 ([5]; read-out: IC50): 79 µM
Nc1nccc2c1C(=O)OC21CCCCC1 | Not Active | inactive | inactive | Not Active | – | IC50 ([7]; read-out: IC50): 8.4 µM
Cc1sc2ncn(CCc3ccccc3)c(=O)c2c1C | – | – | – | Not Active | Not Active | inhibition (Oryctolagus cuniculus [8]): 42%
O=C1OC2(CCCCC2)c2ccnc(O)c21 | Not Active | inactive | inactive | Not Active | – | IC50 ([7]; read-out: IC50): 27.8 µM
CCC1(C)OC(=O)c2c1ccnc2N (configuration not stated) | Not Active | inactive | inactive | – | – | inhibition (Oryctolagus cuniculus [6]): 21.5%; IC50 ([7]; read-out: IC50): 7 µM
CC1(C)OC(=O)c2c1ccnc2O | Not Active | inactive | inactive | Not Active | – | IC50 ([7]; read-out: IC50): 16.7 µM
CC1(C)OC(=O)C(C(N)=S)=C1c1ccccc1 | Not Active | inactive | inactive | Not Active | Not Active | –
C=C1c2c(ncn(CC(O)COc3ccccc3)c2=O)OC1(C)C (configuration not stated) | Not Active | – | – | Not Active | Not Active | –
O=c1c2c(-c3ccc(Cl)cc3)csc2ncn1CCc1ccc(Cl)cc1 | – | – | – | Not Active | Not Active | inhibition (Oryctolagus cuniculus [8]): 52%
C=C1c2c(nc[nH]c2=O)OC1(C)C | – | – | – | Not Active | Not Active | IC50 ([1]; read-out: IC50): 59 µM
CC1(C)OC(=O)c2c1ccnc2NCC(O)COc1ccccc1 (configuration not stated) | Not Active | inactive | inactive | Not Active | – | IC50 ([7]; read-out: IC50): 48.1 µM
CC(N)C1=C(c2ccccc2)C(C)(C)OC1=O (configuration not stated) | Not Active | inactive | inactive | Not Active | Not Active | –
CCOC(=O)C1=C(/C=C/N(C)C)C(C)(C)OC1=O | Not Active | inactive | inactive | Not Active | Not Active | –
C=C1c2c(ncn(C)c2=O)OC12CCCCC2 | Not Active | – | – | – | Not Active | inhibition (Oryctolagus cuniculus [6]): 30%
Cc1sc2ncn(CCCn3ccnc3)c(=O)c2c1C | – | – | – | Not Active | Not Active | inhibition (Oryctolagus cuniculus [9]): 42%
